HIV Env fusion = blocks HIV Env-driven cell-cell fusion | inhibition, % at 12.3 µM | AID 651610 | 1.1% of 360,000 active | HeLa-JRFL Env/CEM21 cell fusion, luciferase;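 active = mean replicate inhibition score of at least 50 and every replicate individually at or above 50; inconclusive = only one of the two criteria met; inactive = mean below 50 and not all replicates reaching 50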;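 also: 0% = plate neutral controls and 100% = maraviroc near 300 nM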
Cneo AK release = causes C. neoformans cell lysis; lysis activity, % at 15 µM; adenylate kinase release luminescence, 4 h; normalised: neutral wells 0, clomiphene wells 100; AID 651654; 0.2% of 360,000 active;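 active = mean lysis activity across replicates of at least 80%, whatever share of replicates individually reach that level; inactive = mean lysis activity below 80%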
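Schedule: static 4 h at 37 °C with compound, 1 h detection; system: C. neoformans cells; benchmarks: Clomiphene as positive control; buffer or medium: fresh YPD medium; measure: luminescence rise reflecting yeast cell lysis; measured by: luminescent adenylate kinase detection reagent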
CFTR F508del cor = CFTR F508del correction in bronchial cells; 0.36% of 350,000 active; CFBE cells, YFP halide quenching; stimulated with forskolin plus potentiator P3; % fluorescence drop versus neutral controls; activity (quench increase), % at 7.58 µM; AID 720511;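 active = mean added fluorescence quench of at least 8% versus neutral control, with both replicates also reaching 8%; inconclusive = only one of the mean or replicate conditions met; inactive = mean below 8% and not both replicates reaching 8%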;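 also: cells transiently co-express mutant CFTR-F508del with the halide-sensitive YFP; corrector assay measuring rescue of mutant channel to the surface after 24 h compound exposure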
INS-1E GSIS act = GLuc luminescence reporter in INS-1E cells, primary screen for activators of glucose-dependent secretion of insulin | INS-1E GLuc reporter insulin secretion, 2-3 h | activation, % at 16.6 µM | 0.61% of 370,000 active;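 active = lowest replicate activation of at least 40%, so every replicate reaches that level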;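 also: 0% = median of neutral control wells and 100% = median of IBMX positive control wells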
miR-122 sensor = miR-122 inhibition in Huh7 cells. Huh7 miR-122 Renilla luciferase sensor, 48 h; neutral wells = 0, positive control = 100. activation (reporter increase), % at 12.5 µM. 0.3% of 340,000 active. AID 602342;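 active = mean replicate activation score at least 90 and every replicate individually at or above 90; inconclusive = only one of the two criteria met; inactive = neither criterion met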;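 also: higher luciferase means less miR-122 activity so hits act as miR-122 inhibitors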
Ecoli rRNA inh = inhibits bacterial ribosomal RNA function over humanized ribosomes. E. coli WT GFP vs humanized-ribosome RFP mutants, fluorescence, 24 h; active compounds read low; DMSO median 0, no signal -100. GFP signal change (wild-type ribosome), % (concentration not given with the values). 1.6% of 350,000 active;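 active = significant combined selectivity score with lowered wild-type GFP, culture density cut under 30%, mutant RFP and density less affected; inactive = any of these conditions unmet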
The depositor's hits bear a star; i = inactive; ? = inconclusive; . = no result shown; [ ] = remark or other dose. This is a sample that favours compounds with a hit; in the whole collection about 3.1% have one here.

SMILES	HIV Env fusion	Cneo AK release	CFTR F508del cor	INS-1E GSIS act	miR-122 sensor	Ecoli rRNA inh
CN1CCN(c2ccc([N+](=O)[O-])cc2C(=O)c2ccc(Br)cc2)CC1	67	0	.	.	3	.
CCOC(=O)c1sc2nc(-c3ccccc3)ccc2c1N	i	.	.	76*	.	.
CNC(=O)C[C@H]1CC[C@@H]2[C@H](COC[C@H](O)CN2C(=O)Nc2cccc(OC)c2)O1	.	0	-3	7	-1[16.7 µM]	4
C[N+](C)(CCOc1ccccc1)Cc1ccccc1	-121	1	-8	.	2	.
C[C@H](CO)N1C[C@H](C)[C@@H](CN(C)S(=O)(=O)c2ccccc2)Oc2ncc(/C=C/c3ccccc3)cc2C1=O	12[16.7 µM]	-4	-1	-3	-4[16.7 µM]	-7
COc1cccc(C#Cc2ccc([C@@H]3[C@H]4CN(S(=O)(=O)c5ccccc5C)CC(=O)N4[C@H]3CO)cc2)c1	.	.	4	0	.	2
Cc1ccc(S(=O)(=O)Nc2cccc3c2O[C@H](CN(C)C(=O)Nc2cccc4ccccc24)[C@@H](C)CN([C@H](C)CO)C3=O)cc1	-2[16.7 µM]	.	0	-25	6[16.7 µM]	0
Cc1ccc(S(=O)(=O)N2CCN(C(=O)CN(Cc3ccco3)Cc3cccs3)CC2)cc1	.	4	29*	4	-1	2
O=[N+]([O-])c1ccc(N2CCCCC2)nc1N1CCCCC1	-1	-6	-1	.	.	-40*
C[C@H]1CN([C@@H](C)CO)C(=O)Cc2cc(NC(=O)Cc3cn(C)c4ccccc34)ccc2O[C@H]1CN(C)C(=O)Nc1ccccc1	-1[16.7 µM]	-4	3	-2	1[16.7 µM]	-1
COc1ccc(NC(=O)N(C)C[C@H]2OCCCC[C@@H](C)Oc3ccc(NC(=O)c4ccccc4)cc3C(=O)N([C@@H](C)CO)C[C@H]2C)cc1	-9[16.7 µM]	102*	4	-2	12[16.7 µM]	0
CC(C)c1ccc(NC(=S)NCc2cccs2)cc1	-92	19	.	.	102*	.
C[C@@H]1CN([C@@H](C)CO)C(=O)c2cc(-c3ccncc3)cnc2O[C@H]1CN(C)C(=O)C1CC1	9[16.7 µM]	.	-1	8	-9[16.7 µM]	7
CN1C(=O)c2cc(NC(=O)Nc3cccc(Cl)c3)ccc2OC[C@H]2O[C@@H](CC(=O)O)CC[C@@H]21	5[16.7 µM]	-9	-1	-3	4[16.7 µM]	2
CCCOc1ccc(C(=O)NNC(=S)NC(=O)c2ccco2)cc1	23	.	4	-27	.	-48*
C[C@H](CO)N1C[C@H](C)[C@@H](CN(C)S(=O)(=O)c2ccccc2)Oc2ccc(NC(=O)Cc3cn(C)c4ccccc34)cc2CC1=O	-22[16.7 µM]	-4	-2	0	6[16.7 µM]	-4
COc1ccc2c(c1)[nH]c1c(=O)n(/N=C/c3ccc(OC)c(CN4CCCC4)c3)cnc12	9	0	9.2*	7	.	-10
CCn1cc(C(=O)O)c(=O)c2cc(F)c(N3CCN(C(=S)NC(=O)c4ccc(Br)cc4)CC3)cc21	26	13	2	13	2	-52
O=C(N[C@H]1CC[C@@H](CCNS(=O)(=O)c2ccc(Cl)cc2)O[C@@H]1CO)c1cnccn1	10[16.7 µM]	-3	-1	2	.	2
COc1ccc2c(c1OC)C(=O)OC2Nc1nc(-c2cc3cc(Br)ccc3oc2=O)cs1 (centres undefined)	-139	-11	0	-3	6	-26*
CC(C)c1[nH]nc2c1C(c1ccccc1)NC2=O (centres undefined)	9	.	-2	44*	.	18
COc1ccccc1-c1c(C)oc2c(CN3CCOCC3)c(O)ccc2c1=O	6	2	0	-2	-24	-7
Cc1cc(Br)cn2c(Cc3ccsc3)c(-c3ccc(F)cc3)nc12	-44	0	8.1*	-33	5	-27
C[C@@H]1CN([C@H](C)CO)C(=O)c2cc(NC(=O)C3CC3)ccc2O[C@H]1CN(C)C(=O)Nc1ccc(C(F)(F)F)cc1	.	10	1	-11	11[16.7 µM]	-7
COc1cc(/C=C2\CC/C(=C\c3cc(OC)c(O)c(OC)c3)C2=O)cc(OC)c1O	77*	.	.	.	.	.
SMILES	HIV Env fusion	Cneo AK release	CFTR F508del cor	INS-1E GSIS act	miR-122 sensor	Ecoli rRNA inh
CCOC(=O)c1ccc(NC(=O)c2ccc(CN3CCc4ccccc4C3)cc2)cc1	58*	0	-2	-39	.	-23
C[C@@H]1CN([C@H](C)CO)C(=O)c2cccc(NS(=O)(=O)c3cccs3)c2O[C@@H]1CN(C)Cc1ccc(Cl)c(Cl)c1	90*[16.7 µM]	2	1	-43	5[16.7 µM]	-2
Cc1ccc(C)c(NC(=S)/C(=C(\[O-])c2ccc(OC(F)F)cc2)[n+]2ccccc2)c1	-39	2	0	-1	5	15
COc1cc(CNC(C)c2ccccc2)cc(Cl)c1OCC(=O)Nc1ccccc1 (centres undefined)	71*	.	-3	-40	.	-44
Cc1cccc(N(CC(O)CON=C2c3ccccc3-c3ccccc32)S(C)(=O)=O)c1 (centres undefined)	65*	-4	.	.	8	.
C[C@@H]1CN([C@@H](C)CO)S(=O)(=O)c2ccc(-c3ccccc3)cc2O[C@H]1CN(C)C(=O)C1CCC1	2[16.7 µM]	.	-1	-17	16[16.7 µM]	-14
COc1ccc(OC)c(CC(=O)NC(c2ccccc2)c2ccccc2)c1	-6	3	0	6	.	-1
COCC#Cc1cnc2c(c1)C(=O)N([C@@H](C)CO)C[C@H](C)[C@H](CN(C)C(=O)C1CCC1)O2	-6[16.7 µM]	0	-4	-2	-2[16.7 µM]	4
CC(=O)NC[C@H]1[C@@H](c2ccc(-c3cccnc3)cc2)[C@H](CO)N1C(=O)C1CC1	.	11	-2	-9	0[16.7 µM]	0
C/C(=N\NC(=O)c1ccc(N/N=C(\C)c2ccc(O)cc2)cc1)c1ccc(O)cc1	1	.	2	-2	10	-21*
C[C@@H]1CN([C@H](C)CO)C(=O)c2cc(NS(=O)(=O)c3ccc(Cl)cc3)ccc2O[C@@H](C)CCCCO[C@H]1CN(C)S(=O)(=O)c1cccs1	63*[16.7 µM]	-1	0	-5	-7[16.7 µM]	0
COc1ccc(OC)c(N(CC(=O)NCCSC2CCCCC2)S(=O)(=O)c2ccccc2)c1	58*	3	-1	36	12	9
N#C/C(=C\c1c(N(Cc2ccccc2)Cc2ccccc2)nc2ccccn2c1=O)C(N)=O	58*	7	.	-12	.	.
CCC(=O)N1CCc2cc(S(=O)(=O)N(C)c3ccc(OC)cc3OC)ccc21	6	1	-2	3	.	1
Cc1cccc([C@@H]2[C@@H]3C(=O)N(Cc4ccccc4)C(=O)[C@@H]3[C@]3(Cc4ccccc4)C(=O)N(c4ccc(C(F)(F)F)cc4)C(=O)N23)c1	64*	7	1	7	.	-1
c1ccc2c(NCCCN3CCOCC3)c3ccccc3nc2c1	-107	.	11*	1	.	-26

Source: PubChem BioAssay
